According to ChEMBL document CHEMBL1250520, “Antitumor agents. 280. Multidrug resistance-selective desmosdumotin B analogues” (2010):
Active and inactive are the calls of the source. The calls are words filed in the database; no cut-off is given here.

Legend:
[1] = Anticancer activity against human KBVIN cells after 3 days by SRB assay; format: functional; settings: 72 h, read-out: ED50 (the source's name)
Summary of the method: (§1)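 Cells seeded at 1500–7500 per well, compounds added from DMSO-diluted stock, grown 3 days in RPMI-1640 with 25mM HEPES, 0.25% sodium bicarbonate, 10% FBS and kanamycin. Attached cells fixed in cold 50% TCA, stained with 0.4% sulforhodamine B, absorbance read at 562 nm after dye solubilization. ED50 is the 50% growth-reduction concentration, averaged from at least three independent determinations.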

[2] = test system: KBVIN; experiment: Induction of apoptosis in human KBVIN cells assessed as DNA fragmentation after 1 days by ELISA; format: functional, cell-based
Summary of the method: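 Apoptosis in KB-VIN cells, including co-treatment with verapamil, read out by a Cell Death Detection ELISA PLUS kit.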

[3] = Anticancer activity against human Hep3B cells after 3 days by SRB assay; format: functional, Hep 3B2; settings: 72 h
[4] = Selectivity ratio of ED50 for human KB cells to ED50 for human KBVIN cells; format: functional
Summary of the method: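 Ratio of KB ED50 to KB-VIN ED50. Both values come from a 3-day sulforhodamine B assay with absorbance read at 562 nm. Cells were seeded at 1500–7500 per well and dosed from DMSO-diluted stock. Each ED50 is the mean of at least three independent determinations.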

[5] = test system: KBVIN; experiment: Inhibition of Pgp efflux pump in human KBVIN cells by calcein AM assay; format: cell-based
Summary of the method: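 KB-VIN cells, 10,000 per well, were grown 24 h in RPMI-1640 with 5% FBS. They were preincubated with compounds for 30 min at 37°C, then given fresh medium with 1 µM calcein-AM plus compounds for 30 min at 37°C in the dark. After cold PBS wash and hypotonic Tris-HCl lysis, fluorescence was read at Ex 494/Em 517 nm. Data pooled from two or more independent experiments.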

[6] = test system: KB; experiment: Anticancer activity against human KB cells after 3 days by SRB assay; format: functional; settings: 72 h, read-out: ED50 (the source's name); summary of the method: as §1
[7] = test system: Hep 3B2; experiment: Selectivity ratio of GI50 for human Hep3B cells to ED50 vincristine-resistant Hep3B cells; format: functional
[8] = Anticancer activity against vincristine-resistant human Hep3B cells after 3 days by SRB assay; format: functional, Hep 3B2; settings: 72 h

SMILES: CCC1=C(O)c2c(oc(-c3ccccc3)cc2=O)C(CC)(CC)C1=O [6,8,8-TRIETHYL DESMOSDUMOTIN B]
- EC50 [1]: 1070 nM
- Activity [2]: Active
- GI50 [3]: 47600 nM
- Ratio ED50 [4]: >221
- inhibition [5]: inactive
- EC50 [6]: > 237000 nM
- RatioGI50 [7]: 30
- GI50 [8]: 1570 nM
